# How the values were obtained:
# [1] = Cytotoxicity against mouse EAC cells in hypoxic condition assessed as cell viability at 1 ug/ml after 2 hrs by trypan blue exclusion assay; type: functional; details: Ehrlich, read-out: Activity
# Method in brief: (§1)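 EAC cells aspirated from ascitic fluid of pre-inoculated female Swiss albino mice, suspended at 2.5×10⁶ cells/ml. Compounds freshly diluted in DMSO, 0.1 ml added per tube. Parallel aerobic and anaerobic tube sets; anaerobic tubes gassed with N₂ throughout. Incubation 2 h, then centrifugation. Trypan blue exclusion with haemocytometer counts; % viability = unstained cells/total cells × 100. DMSO-only negative control.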
# [2] = Cytotoxicity against mouse EAC cells in hypoxic condition by trypan blue exclusion assay; type: functional, cell-based; details: Ehrlich
# Method in brief: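 EAC suspension (2.5×10⁶ cells/ml, from ascitic fluid of pre-inoculated female Swiss albino mice) exposed 2 h to DMSO-dissolved compounds over 1–100 µg/ml, in air or under continuous N₂. Viability by trypan blue exclusion, haemocytometer counts. IC50 taken as the concentration causing 50% mortality in net cell numbers.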
# [3] = Cytotoxicity against mouse EAC cells in hypoxic condition assessed as cell viability at 25 ug/ml after 2 hrs by trypan blue exclusion assay; type: functional; details: Ehrlich, read-out: Activity; method in brief: as §1
# HepG2 = test: Growth inhibition of human HepG2 cells after 48 hrs by SRB assay; type: functional, cell-based; details: HepG2, 48 h
# Method in brief: (§2)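 Cells plated at 10⁴ per well and allowed 24 h to attach. Compounds dissolved in DMSO were added at 0.1, 2.5, 5 and 10 µg/ml and incubated 48 h at 37 °C under 5% CO₂. Cells were then fixed, washed and stained with sulforhodamine B, and colour intensity was read on an ELISA reader.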
# [4] = Cytotoxicity against mouse EAC cells in aerobic condition assessed as cell viability at 100 ug/ml after 2 hrs by trypan blue exclusion assay; type: functional; details: Ehrlich, read-out: Activity; method in brief: as §1
# [5] = Cytotoxicity against mouse EAC cells in aerobic condition by trypan blue exclusion assay; type: functional, cell-based; details: Ehrlich; method in brief: as §1
# Ehrlich = test: Cytotoxicity against mouse EAC cells in hypoxic condition assessed as concentration required for 1% cell survival
# [6] = Cytotoxicity against mouse EAC cells in aerobic condition assessed as cell viability at 25 ug/ml after 2 hrs by trypan blue exclusion assay; type: functional; details: Ehrlich, read-out: Activity; method in brief: as §1
# [7] = Cytotoxicity against mouse EAC cells in hypoxic condition assessed as cell viability at 50 ug/ml after 2 hrs by trypan blue exclusion assay; type: functional; details: Ehrlich, read-out: Activity; method in brief: as §1
# [8] = Cytotoxicity against mouse EAC cells in aerobic condition assessed as cell viability at 50 ug/ml after 2 hrs by trypan blue exclusion assay; type: functional; details: Ehrlich, read-out: Activity; method in brief: as §1
# [9] = Cytotoxicity against mouse EAC cells in hypoxic condition assessed as cell viability at 10 ug/ml after 2 hrs by trypan blue exclusion assay; type: functional; details: Ehrlich, read-out: Activity; method in brief: as §1
# [10] = Cytotoxicity against mouse EAC cells in hypoxic condition assessed as cell viability at 5 ug/ml after 2 hrs by trypan blue exclusion assay; type: functional; details: Ehrlich, read-out: Activity; method in brief: as §1
# [11] = Cytotoxicity against mouse EAC cells in hypoxic condition assessed as cell viability at 100 ug/ml after 2 hrs by trypan blue exclusion assay; type: functional; details: Ehrlich, read-out: Activity; method in brief: as §1
# [12] = Cytotoxicity against mouse EAC cells in aerobic condition assessed as cell viability at 10 ug/ml after 2 hrs by trypan blue exclusion assay; type: functional; details: Ehrlich, read-out: Activity; method in brief: as §1
# U-251 = test: Growth inhibition of human U251 cells after 48 hrs by SRB assay; type: functional, cell-based; details: U-251, 48 h; method in brief: as §2
# [13] = Cytotoxicity against mouse EAC cells in aerobic condition assessed as cell viability at 1 ug/ml after 2 hrs by trypan blue exclusion assay; type: functional; details: Ehrlich, read-out: Activity; method in brief: as §1
# [14] = Cytotoxicity against mouse EAC cells in aerobic condition assessed as cell viability at 5 ug/ml after 2 hrs by trypan blue exclusion assay; type: functional; details: Ehrlich, read-out: Activity; method in brief: as §1
# [15] = Ratio of IC50 for mouse EAC cells in aerobic condition to IC50 for mouse EAC cells in hypoxic condition
SMILES,viability at 1 µg/mL [1] [%],IC50 [2] [mg/L],viability at 25 µg/mL [3] [%],IC50 (HepG2) [mg/L],viability at 100 µg/mL [4] [%],IC50 [5] [mg/L],Potency (Ehrlich) [mg/L],viability at 25 µg/mL [6] [%],viability at 50 µg/mL [7] [%],viability at 50 µg/mL [8] [%],viability at 10 µg/mL [9] [%],viability at 5 µg/mL [10] [%],viability at 100 µg/mL [11] [%],viability at 10 µg/mL [12] [%],IC50 (U-251) [mg/L],viability at 1 µg/mL [13] [%],viability at 5 µg/mL [14] [%],HCR (IC50 air/IC50 hypoxia ratio) [15]
COc1ccc(NC(=O)Nc2c(C)[n+]([O-])c3ccc(Cl)cc3[n+]2[O-])cc1,86.7,10,24.2,0.5,54.6,100,> 100,79.2,10.3,73.3,50.2,73.3,5.3,83,> 10,99.6,98,10
CCOc1ccc(/N=C/c2c(-c3ccccc3)[n+]([O-])c3ccc(OC)cc3[n+]2[O-])cc1,99.3,70,84.4,0.77,84.1,> 100,> 100,92.3,64.9,91.1,92.9,97,30.5,95.4,> 10,99.3,99,> 1.4
CCOc1ccc(NCc2nc3cc(OC)ccc3[n+]([O-])c2-c2ccccc2)cc1,100,> 100,95,4.95,85,> 100,> 100,97.6,87,93.3,98,99,80.7,96.3,> 10,100,98.6,> 1
COc1ccc2c(c1)[n+]([O-])c(C(=O)N=[N+]=[N-])c(C)[n+]2[O-],94.5,12.5,11.3,3.61,56,> 100,90,80.7,6.2,77.9,58.3,81.1,1.3,83.9,> 10,94.5,99,> 8
CNc1c(C#N)[n+]([O-])c2cc(Cl)ccc2[n+]1[O-],99.5,> 100,90.6,4.75,89,> 100,> 100,94,81.4,82.7,92.7,96,72,96.7,> 10,100,96,> 1
CC(=O)N(C(C)=O)c1c(C#N)[n+]([O-])c2cc(Cl)ccc2[n+]1[O-],75.4,2.5,3,5.69,77.7,> 100,22,80.7,1.3,78.9,12.6,30.3,0,83.9,> 10,99.6,99,> 40
Nc1n[n+]([O-])c2ccccc2[n+]1[O-] [TIRAPAZAMINE],,,,56.6,,,,,,,,,,,71.2,,,
COc1ccc(NC(=O)Nc2c(C)[n+]([O-])c3ccc(OC)cc3[n+]2[O-])cc1,,,,6,,,,,,,,,,,> 10,,,
Cc1c(C(=O)N=[N+]=[N-])[n+]([O-])c2cc(Cl)ccc2[n+]1[O-],99.3,> 100,84.2,,81.8,> 100,> 100,98,70.3,91.2,88.3,92.6,59.1,98,,100,98,> 1
COc1ccc2c(c1)[n+]([O-])c(NC(=O)OC(C)C)c(C)[n+]2[O-],94.8,> 100,82.3,6,87.7,> 100,> 100,97,76.2,92.6,90.4,91.9,63.2,99,> 10,100,99,> 1
Cc1c(NC(=O)OC(C)C)[n+]([O-])c2cc(Cl)ccc2[n+]1[O-],100,,96,> 10,92,,,97,96.3,96.4,97.3,98.3,90.6,98.3,> 10,100,98.8,
N#Cc1c(N)[n+]([O-])c2ccc(Cl)cc2[n+]1[O-],94,13.5,65.1,,94,> 100,> 100,95,43.5,94.3,71.3,87.8,5,97.3,,100,98.8,> 7.4

# — ChEMBL document CHEMBL1177836, “New quinoxaline 1, 4-di-N-oxides: anticancer and hypoxia-selective therapeutic agents” (Eur J Med Chem, 2010)
